Hits are enriched below; roughly 3.1% of the tested compounds scored in any of these assays.
OX1R antag-1 – blocks the human orexin 1 receptor; OX1R-expressing cells, FRET antagonist read-out; O43613; inhibition, % at 6.6 µM; 330,000 compounds, 1.8% hits; AID 485270; in the data active = inhibition mostly above about 38%, no sharp cut-off; inactive = mostly below about 40%;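 also: 0% = agonist challenge alone and 100% = reference antagonist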
CHO parental Ca – signal in parental CHO cells, OX1R antagonist counter-screen | parental CHO-K1, ATP-induced calcium, Fluo-8 fluorescence | inhibition, % at 5.6 µM | 330,000 compounds, 0.63% hits;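 active = inhibition above that plate's mean sample inhibition plus 3 SD, cut at about 26% in these data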;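 also: 0% = ATP-challenged DMSO wells and 100% = DMSO wells without ATP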
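Material: parental CHO cells / Compound: single nominal dose of 5.6 µM per compound / Signal: Fluo-8 fluorescence / Replicates: singlicate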
GalR3 antagonist – blocks the human galanin receptor 3. AID 651719. O60755. HEK293 GalR3-CNG cAMP membrane potential fluorescence; galR3 body fused to GalR1 C-terminus. inhibition, % at 3 µM. 360,000 compounds, 0.44% hits;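 active = inhibition above the screen-wide average plus 3 SD, cut at about 13% in these data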;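 also: forskolin and galanin both at EC90 stimulate the cells; cAMP rise reported by CNG channel membrane potential dye signal; 0% = forskolin plus galanin with DMSO and 100% = forskolin alone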
Target sequence (O60755 1-299 limits assumed): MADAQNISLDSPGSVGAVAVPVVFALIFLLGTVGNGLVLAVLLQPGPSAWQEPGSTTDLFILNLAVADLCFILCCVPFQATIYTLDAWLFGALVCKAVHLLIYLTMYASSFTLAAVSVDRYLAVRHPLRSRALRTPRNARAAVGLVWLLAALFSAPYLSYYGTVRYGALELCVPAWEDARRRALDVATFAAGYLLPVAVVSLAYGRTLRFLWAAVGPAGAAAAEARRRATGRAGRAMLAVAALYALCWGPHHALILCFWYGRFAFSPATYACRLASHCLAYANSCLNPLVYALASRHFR
GPR7 antagonist – blocks human GPR7 receptor signaling; P48145; GPR7-expressing cells, fluorescence antagonist assay; inhibition, % at 4.4 µM; 290,000 compounds, 1.1% hits; AID 1861; in the data active = inhibition above about 16%, passing the limit was not always enough;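 also: cells stimulated with the agonist NPW; 0% = agonist with vehicle and 100% = vehicle without agonist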
OX1R antag-2 – human HCRTR1 antagonism. CHO/OX1R cells, Fluo-8 calcium fluorescence, orexin A. inhibition, % at 5 µM. 330,000 compounds, 0.43% hits;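 active = inhibition above its plate's threshold, mean inhibition of all tested compounds on the plate plus 3 SD, cut at about 37% in these data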;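 also: 0% = orexin A challenge wells and 100% = SB-334867-A antagonist wells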
GalR3 conf – confirmation of human galanin receptor 3 antagonists | shares compounds with GalR3 antagonist | HEK293 GalR3 CNG cAMP biosensor, membrane potential fluorescence; galR3 fused to GalR1 carboxy tail; challenged with forskolin and galanin at EC90 | inhibition, % at 3 µM | 1,600 compounds, 59% hits;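 active = inhibition above the primary screen's cutoff, the mean inhibition of all screened compounds plus 3 SD, cut at about 13% in these data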;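 also: 0% = forskolin plus galanin and 100% = forskolin alone with DMSO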
CNG parental – parental cell agonism counter-screen for GalR3 antagonists | 1,600 compounds, 10% hits | HEK293-CNG parental cells, cAMP membrane potential fluorescence; normalised: DMSO wells 0%, forskolin wells 100% | activation, % at 3 µM | AID 652268 | shares compounds with GalR3 antagonist; in the data active = activation above about 1.3%
Starred values were filed as active, the others as inactive.

`COc1ccccc1C(=O)NCCNc1ccc([N+](=O)[O-])cc1Cl` gave OX1R antag-1 7, CHO parental Ca -12, GalR3 antagonist -10, GPR7 antagonist 2 and OX1R antag-2 -20.
For CN(C)S(=O)(=O)c1cccc(C(=O)N2CCN(C(=O)C3CCCO3)CC2)c1 (centres undefined) the results were OX1R antag-1 5, CHO parental Ca -1, GalR3 antagonist 1 and OX1R antag-2 -4.
`Cc1ccc(Cn2c(=N)c(C(=O)NCC3CCCO3)cc3c(=O)n4cccc(C)c4nc32)cc1` (centres undefined) gave OX1R antag-1 32, CHO parental Ca -13, GalR3 antagonist 0, GPR7 antagonist 0 and OX1R antag-2 -23.
For O=C(NCCN1CCOCC1)C1CCN(c2ncnc3c2sc2cccc(F)c23)CC1 the results were OX1R antag-1 10, CHO parental Ca 2, GalR3 antagonist 15*, GPR7 antagonist -9, OX1R antag-2 -7, GalR3 conf 2 and CNG parental 0.
Screening CC(=O)C1=C(c2ccc(Br)cc2)C(=O)c2ccccc2C1=O returned OX1R antag-1 36, CHO parental Ca -15, GalR3 antagonist -2, GPR7 antagonist -16 and OX1R antag-2 -35.
`Clc1ccc(CNC2CCCC2)c(Cl)c1` gave OX1R antag-1 13, CHO parental Ca -4, GalR3 antagonist -4, GPR7 antagonist 4 and OX1R antag-2 0.
For Cc1cc(C)c(CN2CCN(C(=O)Cn3cnc4c(OCc5ccccc5)ncnc43)CC2)c(C)c1 the results were OX1R antag-1 12, CHO parental Ca -13, GalR3 antagonist 98*, OX1R antag-2 -9, GalR3 conf 106* and CNG parental -1.
`O=C(Nc1ccncc1)Nc1cccc(C(F)(F)F)c1` gave OX1R antag-1 5, CHO parental Ca 12, GalR3 antagonist -1, GPR7 antagonist -12 and OX1R antag-2 4.
For NS(=O)(=O)c1ccc(CCNC(=O)CN2CCC(Cc3ccccc3)CC2)cc1 the results were OX1R antag-1 -3, CHO parental Ca 2, GalR3 antagonist 15*, GPR7 antagonist -6, OX1R antag-2 -11, GalR3 conf 6 and CNG parental 0.
`CCOc1ccc(C2CC(c3cccc(Cl)c3)n3nc(N)nc3N2)cc1` (centres undefined) gave OX1R antag-1 20, CHO parental Ca -8, GalR3 antagonist -1, GPR7 antagonist -2 and OX1R antag-2 -6.
Screening CCCOC(=O)C1=C(C)NC(=O)NC1c1cc2c(cc1Br)OCO2 (centres undefined) returned OX1R antag-1 -6, CHO parental Ca -18, GalR3 antagonist -9, GPR7 antagonist -15 and OX1R antag-2 -26.
For COc1ccc(COC(=O)C2=C(C)NC(=O)NC2c2cc(Br)c(O)c(OC)c2)cc1 (centres undefined) the results were OX1R antag-1 11, CHO parental Ca -10, GalR3 antagonist 29*, GPR7 antagonist -13, OX1R antag-2 -29, GalR3 conf 35* and CNG parental 0.
Screening Cc1ccc(S(C)(=O)=NC(=O)NC(=O)c2c(F)cccc2Cl)cc1 (centres undefined) returned OX1R antag-1 11, CHO parental Ca 0, GalR3 antagonist 14*, GPR7 antagonist 5, OX1R antag-2 3, GalR3 conf 4 and CNG parental 1.
`COc1ccc(CCC(=O)OCC(=O)Nc2sccc2C(N)=O)cc1OC` gave OX1R antag-1 36*, CHO parental Ca 47*, GalR3 antagonist 99*, OX1R antag-2 46*, GalR3 conf 92* and CNG parental 0.
Screening COc1cc(Cn2c(-c3ccc(O)c(OC)c3)nc3ccccc32)ccc1O returned OX1R antag-1 17, CHO parental Ca -11, GalR3 antagonist 23*, GPR7 antagonist -11, OX1R antag-2 -11, GalR3 conf 17* and CNG parental 0.
`CCc1cc2c3c(c1)C(C)CC(C)(C)N3C(=O)/C2=C1\SC(=O)NC1=O` (centres undefined) gave OX1R antag-1 4, CHO parental Ca -5, GalR3 antagonist -3, GPR7 antagonist -18 and OX1R antag-2 -20.
`CC(C)Cn1c(N)c(C(=O)COC(=O)/C=C/c2ccccc2)c(=O)n(C)c1=O` gave OX1R antag-1 46, CHO parental Ca 78*, GalR3 antagonist 16*, OX1R antag-2 47, GalR3 conf 86* and CNG parental 0.
`COc1ccc(OC(C)C(=O)N(C)Cc2nc(-c3cccc(C)c3)no2)cc1` (centres undefined) gave OX1R antag-1 17, CHO parental Ca -10, GalR3 antagonist -10, GPR7 antagonist -11 and OX1R antag-2 -33.
`N=c1c(C(=O)NCC2CCCO2)cc2c(=O)n3ccccc3nc2n1Cc1ccc(Cl)cc1` (centres undefined) gave OX1R antag-1 39, CHO parental Ca -3, GalR3 antagonist 0, GPR7 antagonist 14 and OX1R antag-2 -12.
Nc1ncnc2c1ncn2[C@@H]1O[C@H](C(=O)N[C@@H](CCc2ccccc2)C(=O)N2CCN(C(=O)N3CCCCC3)CC2)[C@@H](O)[C@H]1O was read as GalR3 antagonist -6.
For CCC(C)C(=O)Nn1c(C2CC2)nc2cc(OC)c(OC)cc2c1=O (centres undefined) the results were OX1R antag-1 5, CHO parental Ca -5, GalR3 antagonist 25*, GPR7 antagonist -8, OX1R antag-2 -27, GalR3 conf 29* and CNG parental 0.
Cc1noc(C)c1CSCC(=O)OCC(=O)N1CC(=O)Nc2ccccc21 was read as OX1R antag-1 19, CHO parental Ca -3, GalR3 antagonist -5, GPR7 antagonist -14 and OX1R antag-2 -21.
`CCOc1ccccc1-c1nc(-c2ccc(NC(=O)Cc3ccc(OC)cc3)cc2)no1` gave OX1R antag-1 22, CHO parental Ca 4, GalR3 antagonist -2, GPR7 antagonist -10 and OX1R antag-2 -5.
For O=C(Nc1cccc(F)c1)C1CCCN(S(=O)(=O)c2ccc(-n3cnnn3)cc2)C1 (centres undefined) the results were OX1R antag-1 13, CHO parental Ca -9, GalR3 antagonist 14*, GPR7 antagonist 16, OX1R antag-2 -24, GalR3 conf 0 and CNG parental -1.
Screening COc1ccc(C(NC(C)=O)c2nccc3cc(OC)c(OC)cc23)cc1OC (centres undefined) returned GalR3 antagonist 23*, GPR7 antagonist -14, GalR3 conf 3 and CNG parental 0.
Screening COC(=O)C1=C(C)OC(N)=C(C#N)C1c1c(C)nn(C)c1C (centres undefined) returned OX1R antag-1 3, CHO parental Ca -10, GalR3 antagonist -1, GPR7 antagonist -9 and OX1R antag-2 -6.

Source: PubChem BioAssay
